Results published in PubChem BioAssay.
The source made the active and inactive calls.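 The calls were made as follows, unless noted: active = inhibition above 20% together with a positive visual image hit; inconclusive = visual image hit but inhibition not above 20%; inactive = no visual image hit.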

Tests used:
[1] = inhibitors of TNFa-induced NFkB p65 translocation, primary screen, imaging, HUVEC, MLSMR starter and 10KST1 sets (AID 438); details: HUVEC TNFa-induced p65 nuclear translocation; cell count: measured here: nuclei count (cytotoxicity indicator), at 2.08 µM; inhibition: at 2 µM, stronger effect = higher value, 0% TNFa-plus-vehicle, 100% no-TNFa wells;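 also: compound added about 3h40 before a 20 min TNFalpha stimulation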;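 as to inhibition: signal is the nuclear over cytoplasmic p65 intensity ratio per well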
[2] = reduction of polyQ htt aggregates in cells – imaging, exon1htt(103Q)mCFP cells, high-content imaging, primary screen (AID 483;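 active = visual image review flags a hit and inhibition of aggregation exceeds 20%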;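 also: compound exposure lasted 3 days before fixation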;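 as to nuclei count: percent of the per-plate median nuclei count of sample wells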); details: exon1htt(103Q)mCFP cell line, aggregate imaging, at 2 µM; inhibition of aggregation: stronger effect = higher value; nuclei count: measured here: cell count, toxicity
[3] = endothelial E-selectin expression blockers – imaging, HUVEC, immunofluorescence, MLSMR starter and 10KST1 sets, primary screen (AID 487;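 active = visually confirmed hit in the image check and inhibition above 20%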;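 as to inhibition: signal is fraction of cell area covered by stained E-selectin grains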;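 as to nuclei count: 100% = median nuclei count of all wells on the same plate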); details: HUVEC TNFalpha-induced E-selectin immunofluorescence imaging, at 2 µM; inhibition: stronger effect = higher value; nuclei count: measured here: cell number, toxicity
[4] = biological target: Voltage-gated potassium channel subunit beta-2 (Rattus norvegicus) (UniProt P62483); assay: inhibitors of rat Kvbeta2 reductase activity – biochemical, NADPH fluorescence, primary screen (AID 622;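 active = fluorescence slope higher than the sample average by over 3 SD, cut at about -0.22 in these data, passing the limit was not always enough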;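 also: slope of raw intensity against log time taken from 70 to 1610 s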); details: recombinant KvBeta, 4-cyanobenzaldehyde reduction, at 10 µM, stronger effect = higher value
[5] = biological target: Voltage-gated potassium channel subunit beta-2 (Rattus norvegicus) (UniProt P62483); assay: enhancers of rat Kvbeta2 NADPH turnover – biochemical, NADPH fluorescence, primary screen (AID 623;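 active = NADPH fluorescence slope more negative than the mean of all samples by about 3 SD, 99.7% confidence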;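 also: fluorescence intensity change per second fitted from 20 to 320 s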); details: Recombinant KvBeta, NADPH fluorescence decrease slope, 10 min; at 10 µM; stronger effect = lower value
[6] = biological target: Muscarinic acetylcholine receptor M4 (Homo sapiens) (UniProt P08173); assay: M4-linked GIRK flux change, two-sided – cell-based, HEK293 M4/GIRK, thallium flux, BTC-AM, M4 allosteric agonist project, primary screen (AID 625;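 active = fluorescence slope after compound addition differing from the mean of all tested samples at 99.7% confidence, mostly higher but some lower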;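 also: thallium influx through GIRK channels coupled to M4 in HEK293 cells with BTC-AM dye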); details: at 10 µM, actives lie on both sides
In short: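 assay system = HEK293 cells with M4 receptor and GIRK channels | medium = pH 7.3 thallium assay buffer | doses = 10 µM final, single point | timing = cells overnight at 37 °C, BTC-AM loading 1 h, reads 2 min total | signal = BTC-AM fluorescence, 1 Hz kinetic reads | read-out = post-addition slope, 15–24 s, of baseline-normalized fluorescence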

[7] = blockers of RIG-like receptor reporter activation – cell-based, Sendai virus stimulus, luciferase, 10K MLSCN set, TLR/RLR signaling modifier project, primary screen (AID 602276;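 active = inhibition at or above 50% at 10 µM; inactive = inhibition below 50%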;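 also: firefly luciferase from ISG56 promoter only with Renilla not read in this screen; 0% = Sendai virus plus DMSO and 100% = medium plus DMSO without virus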); details: HEK293 RL24 IRF3 luciferase reporter, at 10 µM, stronger effect = higher value
[8] = TLR3 IRF3 reporter activation blockers – cell-based, poly I:C stimulus, luciferase, 10K MLSCN set, primary screen (AID 602277;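 active = inhibition of the reporter signal at or above 50%; inactive = inhibition below 50%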); details: HEK293-TLR3 RL24 IRF3 luciferase reporter, at 10 µM, stronger effect = higher value

Sequence of Voltage-gated potassium channel subunit beta-2 (Rattus norvegicus) (P62483 whole entry, looked up): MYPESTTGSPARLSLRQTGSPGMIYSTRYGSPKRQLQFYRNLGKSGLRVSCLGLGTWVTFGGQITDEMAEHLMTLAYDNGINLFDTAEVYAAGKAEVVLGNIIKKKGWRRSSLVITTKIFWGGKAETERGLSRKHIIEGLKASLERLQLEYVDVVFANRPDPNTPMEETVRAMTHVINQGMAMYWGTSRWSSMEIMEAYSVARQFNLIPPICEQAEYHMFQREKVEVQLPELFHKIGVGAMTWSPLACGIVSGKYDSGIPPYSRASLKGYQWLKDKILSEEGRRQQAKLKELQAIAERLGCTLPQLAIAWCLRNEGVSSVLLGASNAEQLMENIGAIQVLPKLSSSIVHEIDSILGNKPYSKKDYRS
Sequence of Muscarinic acetylcholine receptor M4 (Homo sapiens) (P08173 whole entry, looked up): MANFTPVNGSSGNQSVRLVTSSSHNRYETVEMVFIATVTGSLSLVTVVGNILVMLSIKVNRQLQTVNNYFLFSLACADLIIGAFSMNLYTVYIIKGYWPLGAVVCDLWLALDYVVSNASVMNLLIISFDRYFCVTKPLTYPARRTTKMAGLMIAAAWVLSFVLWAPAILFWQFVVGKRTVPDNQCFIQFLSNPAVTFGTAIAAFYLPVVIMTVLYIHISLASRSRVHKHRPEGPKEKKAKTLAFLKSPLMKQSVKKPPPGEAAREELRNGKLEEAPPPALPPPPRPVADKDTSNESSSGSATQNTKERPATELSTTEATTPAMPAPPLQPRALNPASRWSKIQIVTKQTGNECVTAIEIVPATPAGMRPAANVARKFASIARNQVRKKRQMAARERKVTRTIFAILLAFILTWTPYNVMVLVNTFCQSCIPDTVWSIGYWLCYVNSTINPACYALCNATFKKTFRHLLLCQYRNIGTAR

SMILES	cell count [1]	inhibition [1]	inhibition of aggregation [2]	nuclei count [2]	inhibition [3]	nuclei count [3]	fluorescence slope [4]	NADPH fluorescence slope [5]	fluorescence slope [6]	inhibition [7]	inhibition [8]
CCn1cnc2cc(NCc3cccc(OC)c3O)ccc21	322	-2.8% (inactive)	-3.1% (inactive)	94.7%	-18.2% (inactive)	88%	-0.437 (inactive)	-4.8e-05 (inactive)	0.00434 (inactive)	-3.88% (inactive)	-26.2% (inactive)
O=C(N1CCOCC1)N1CCC(NC(=O)C23CC4CC(CC(C4)C2)C3)CC1	363	9.1% (inactive)	-0.3% (inactive)	99%	-15.5% (inactive)	81.8%	-0.55 (inactive)	-4e-05 (inactive)	0.00404 (inactive)	15.6% (inactive)	21.8% (inactive)
CC(=O)c1ccc(Oc2cc(C)nc(-n3nc(C)cc3C)n2)cc1	468	-15.6% (inactive)	-50.7% (inactive)	1.1%	-17.9% (inactive)	102%	-0.547 (inactive)	1.9e-05 (inactive)	0.00511 (inactive)	-4.86% (inactive)	78.2% (active)
CCn1c(SCC(=O)NCc2ccco2)nc2c(c1=O)SC(C)C2 (stereo not drawn)	368	8.3% (inactive)	-2.9% (inactive)	101%	-14.8% (inactive)	115%	-0.4 (inactive)	-0.000131 (inactive)	0.0058 (inactive)	4.07% (inactive)	9.1% (inactive)
O=C(O)C1CCCN1C(=O)Nc1ccc(F)cc1 (stereo not drawn)	543	-32.6% (inactive)	13.6% (inactive)	91.3%	-32.7% (inactive)	98.5%	-0.301 (inactive)	-4.9e-05 (inactive)	0.00613 (inactive)	8.17% (inactive)	10.2% (inactive)
CC(C(=O)Oc1ccc2c(c1)OCO2)N1C(=O)c2ccccc2C1=O (stereo not drawn)	790	-10.1% (inactive)	9.8% (inactive)	104%	-33.5% (inactive)	101%	-0.609 (inactive)	-2.3e-05 (inactive)	0.00538 (inactive)	23.3% (inactive)	27.7% (inactive)
CC(C)CN1C(=O)c2ccc(C(=O)Nc3nccs3)cc2C1=O	513	8.1% (inactive)	-20.1% (inactive)	120%	-335% (inactive)	137%	-0.586 (inactive)	-2.9e-06 (inactive)	0.00611 (inactive)	13.3% (inactive)	5.57% (inactive)
CCOC(=O)c1ccc(N2C(=O)C3CC=CCC3C2=O)cc1 (stereo not drawn)	640	-6.3% (inactive)	-0.1% (inactive)	104%	40.6% (inactive)	101%	-0.545 (inactive)	-1.8e-05 (inactive)	0.00473 (inactive)	1.51% (inactive)	-1.14% (inactive)
CC12C(=O)N(CCC(=O)O)C(=O)C1C1C=CC2C1 (stereo not drawn)	666	23.6% (active)	3.1% (inactive)	99.2%	7.8% (inactive)	114%	-0.456 (inactive)	-4.5e-05 (inactive)	0.00503 (inactive)	17.6% (inactive)	21.9% (inactive)
CCOC(=O)c1ccccc1NC(=O)Cn1cnc2c(cnn2-c2ccc(OC)cc2)c1=O	705	-25.5% (inactive)	-6.3% (inactive)	108%	-0.4% (inactive)	101%	-0.237 (inactive)	-4.6e-06 (inactive)	0.0067 (inactive)	10.8% (inactive)	22.8% (inactive)
CCC(=O)Nc1cccc(Br)c1	323	2.9% (inactive)	17.6% (inactive)	99.7%	-38.1% (inactive)	123%	-0.541 (inactive)	-6e-05 (inactive)	0.0051 (inactive)	-18.4% (inactive)	-1.97% (inactive)
CCOC(=O)N1CCN(C(=O)C2c3cc(OC)c(OC)cc3C(=O)N3CCc4ccccc4C23)CC1 (stereo not drawn)	312	0.5% (inactive)	13.5% (inactive)	104%	6.9% (inactive)	102%	-0.397 (inactive)	4.3e-05 (inactive)	0.00684 (inactive)	14.7% (inactive)	13.6% (inactive)
O=C(NCC(=O)N(CCc1ccccc1)C(C(=O)NC1CCCC1)c1cccnc1)c1ccco1 (stereo not drawn)	464	6.5% (inactive)	2.2% (inactive)	108%	-126% (inactive)	141%	-0.493 (inactive)	1.4e-05 (inactive)	0.00509 (inactive)	7.14% (inactive)	6.57% (inactive)
COC(=O)Cc1[nH]nc2c1C(C1C=CCCC1)C(C#N)=C(N)O2 (stereo not drawn)	592	5.7% (inactive)	7.6% (inactive)	90.6%	-0.2% (inactive)	117%	-0.41 (inactive)	2.6e-05 (inactive)	0.00509 (inactive)	18.7% (inactive)	26.3% (inactive)
O=C(Nc1ccccc1C(=O)N1CCCCCC1)c1cccc(S(=O)(=O)N2CCOCC2)c1	492	-6.5% (inactive)	-11.4% (inactive)	74.5%	-60.5% (inactive)	84.2%	-0.572 (inactive)	-2.1e-05 (inactive)	0.00535 (inactive)	3.13% (inactive)	10.6% (inactive)
CCn1c(SCC(=O)Nc2ccc(C(C)=O)cc2)nc2ccccc21	227	14.4% (inactive)	-7.2% (inactive)	101%	-2.2% (inactive)	98.3%	-0.453 (inactive)	-0.000344 (inactive)	0.00502 (inactive)	-13% (inactive)	-19.9% (inactive)
CN(C)CCCNC(=O)CCC1CCCCC1	333	-12.5% (inactive)	-4% (inactive)	103%	-132% (inactive)	110%	-0.277 (inactive)	-3.7e-05 (inactive)	0.00526 (inactive)	12% (inactive)	21.1% (inactive)
CCC(=O)OC1(C#CCOc2ccc(OC)cc2)CCN(C)CC1	393	-6.5% (inactive)	-20.2% (inactive)	113%	-43.3% (inactive)	142%	-0.61 (inactive)	-2.5e-05 (inactive)	0.00292 (inactive)	17.8% (inactive)	16% (inactive)
Cc1nc(CNS(=O)(=O)c2cc(C)c(C)cc2C)cs1	331	6.3% (inactive)	-7.4% (inactive)	109%	-13.2% (inactive)	107%	-0.329 (inactive)	-5.1e-05 (inactive)	0.00703 (inactive)	9.82% (inactive)	10.7% (inactive)
COc1nc(OC)nc(N2CCC(NC(=O)C(Cc3ccc(C(C)C)cc3)NC(C)=O)CC2)n1 (stereo not drawn)	800	-5.5% (inactive)	-37.6% (inactive)	119%	-10.4% (inactive)	130%	-0.486 (inactive)	-4.2e-05 (inactive)	0.00515 (inactive)	12.2% (inactive)	11.8% (inactive)
COc1ccc(CCNC(=O)COc2ccc(S(=O)(=O)N3CCOCC3)cc2)cc1	588	-17.6% (inactive)	10.7% (inactive)	88.7%	11.7% (inactive)	116%	-0.32 (inactive)	-4.1e-05 (inactive)	0.00641 (inactive)	12.7% (inactive)	23% (inactive)
Cc1cccc(NCc2ccccc2O)c1	454	4.9% (inactive)	1.3% (inactive)	94.5%	10.3% (inactive)	104%	-0.55 (inactive)	-2.3e-05 (inactive)	0.00568 (inactive)	10.1% (inactive)	3.99% (inactive)
N#Cc1cnc2sc3ccccc3n2c1=N	332	-12.6% (inactive)	5.1% (inactive)	119%	-14.8% (inactive)	106%	-0.554 (inactive)	7.2e-06 (inactive)	0.00378 (inactive)	-9.74% (inactive)	-37.6% (inactive)
O=S(=O)(NCCc1ccncc1)c1cc(Br)ccc1F	231	1.9% (inactive)	-9.7% (inactive)	106%	-46.9% (inactive)	110%	-0.626 (inactive)	-1.6e-05 (inactive)	0.00792 (inactive)	24.5% (inactive)	16.5% (inactive)
COc1ccc2c(C(F)(F)F)cc(=O)oc2c1C	701	-1.8% (inactive)	0.8% (inactive)	99.9%	-97% (inactive)	111%	-0.428 (inactive)	1.9e-05 (inactive)	0.00456 (inactive)	17% (inactive)	11.3% (inactive)
COC(=O)C1=C(C)NC(C)=C(C(=O)OC)C1c1cc2cc(C)ccc2[nH]c1=O	509	11.1% (inactive)	-7.7% (inactive)	102%	-103% (inactive)	136%	-0.493 (inactive)	-2.9e-05 (inactive)	0.00508 (inactive)	18.9% (inactive)	30.9% (inactive)
Cc1cc(Nc2ccccc2)n(CCC#N)n1	350	1.6% (inactive)	-7.9% (inactive)	96.4%	-89.1% (inactive)	129%	-0.415 (inactive)	-8.1e-05 (inactive)	0.00613 (inactive)	15.7% (inactive)	14.3% (inactive)
Cn1c2c(c(=O)n(C)c1=O)CN(CCCN1CCOCC1)CN2	541	-5% (inactive)	9.8% (inactive)	115%	41.5% (inactive)	90.5%	-0.595 (inactive)	2.4e-05 (inactive)	0.00524 (inactive)	8.17% (inactive)	16.9% (inactive)
